According to ChEMBL document CHEMBL1759956, “Rhodium(II) acetate-catalyzed stereoselective synthesis, SAR and anti-HIV activity of novel oxindoles bearing cyclopropane ring” (Eur J Med Chem, 2011):

How the values were obtained:
[1] = Cytotoxicity against human TZM-bl cells assessed as cell viability at 10 ug after 48 hrs by MTT assay; assay type: cell-based; details: read-out: Activity
Method in brief: (§1)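 TZM-bl cells, 3 × 10³ per well, incubated 48 h at 37 °C in 5% CO₂ with or without compound. MTT (5 mg/mL reagent) added for 3 h, then solubilised in 20% SDS/50% DMF in PBS. OD read at 570 nm with 690 nm reference. Viability = [(OD treated − OD virus control)/(OD uninfected − OD virus control)] × 100.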

[2] = Partition coefficient, log P of the compound; assay type: physicochemical; details: octanol/water
[3] = system: Human immunodeficiency virus 1; assay: Antiviral activity against 0.025 MOI Human immunodeficiency virus 1 infected in human TZM-bl cells at 2 ug/ml after 48 hrs by beta-galactosidase assay; assay type: functional; details: Human immunodeficiency virus 1, TZM-bl
Method in brief: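 TZM-bl cells, 2.0 × 10⁵ per well, cultured overnight at 37 °C in 5% CO₂. Virus with treatments added for 4 h. Cells then washed twice in serum-free DMEM and refed with DMEM + 10% FCS. Compounds re-added and cells incubated 48 h. Cells fixed in 1% glutaraldehyde for 10 min and stained 24 h at 37 °C. Blue foci counted microscopically; % inhibition = 100 − (foci treated/foci untreated infected × 100). AZT positive control.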

[4] = Cytotoxicity against human CEM cells expressing green fluorescent protein assessed as cell viability at 20 ug after 48 hrs by MTT assay; assay type: cell-based, CCRF-CEM; details: read-out: Activity
[5] = Cytotoxicity against human CEM cells expressing green fluorescent protein assessed as cell viability at 50 ug after 48 hrs by MTT assay; assay type: cell-based, CCRF-CEM; details: read-out: Activity
[6] = Cytotoxicity against human CEM cells expressing green fluorescent protein assessed as cell viability at 10 ug after 48 hrs by MTT assay; assay type: cell-based, CCRF-CEM; details: read-out: Activity
[7] = Cytotoxicity against human CEM cells expressing green fluorescent protein assessed as cell viability at 100 ug after 48 hrs by MTT assay; assay type: cell-based, CCRF-CEM; details: read-out: Activity
[8] = system: Human immunodeficiency virus 1; assay: Antiviral activity against 0.05 MOI Human immunodeficiency virus 1 NL4.3 infected in human CEM cells expressing green fluorescent protein at 20 ug/ml after 8 days by fluorometric analysis; assay type: functional; details: Human immunodeficiency virus 1, NL4.3, CCRF-CEM, 192 h
Method in brief: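 CEM-GFP cells seeded at 2.0 × 10⁵ cells/mL with compounds in duplicate. AZT ([…]) was the positive control; 50% ethanol and distilled water were vehicle controls. Cells incubated at 37 °C in 5% CO₂. On day 5, 0.4 mL of suspension was replaced with 1 mL fresh medium and compounds were re-added, then incubation continued. % inhibition = 100 − (GFP fluorescence treated/untreated infected × 100).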

[9] = Cytotoxicity against human TZM-bl cells assessed as cell viability at 50 ug after 48 hrs by MTT assay; assay type: cell-based; details: read-out: Activity; method in brief: as §1
[10] = Cytotoxicity against human TZM-bl cells assessed as cell viability at 100 ug after 48 hrs by MTT assay; assay type: cell-based; details: read-out: Activity; method in brief: as §1
[11] = Cytotoxicity against human TZM-bl cells assessed as cell viability at 20 ug after 48 hrs by MTT assay; assay type: cell-based; details: read-out: Activity; method in brief: as §1

Compound | viability at 48 h, 10 ug [1] [%] | logP [2] | inhibition at 2 µg/mL [3] [%] | viability at 48 h, 20 ug [4] [%] | viability at 48 h, 50 ug [5] [%] | viability at 48 h, 10 ug [6] [%] | viability at 48 h, 100 ug [7] [%] | inhibition at 20 µg/mL [8] [%] | viability at 48 h, 50 ug [9] [%] | viability at 48 h, 100 ug [10] [%] | viability at 48 h, 20 ug [11] [%]
O=C1Nc2ccc([N+](=O)[O-])cc2[C@]12C[C@H]2CO | 100 | 0.54 | 5 | 127 | 122 | 119 | 116 | 3 | 104 | 109 | 107
O=C1Nc2ccc([N+](=O)[O-])cc2[C@]12C[C@H]2CCl | 102 | 1.84 | 6 | 118 | 103 | 101 | 76 | 4 | 101 | 92 | 102
O=C1Nc2ccc(OC(F)(F)F)cc2[C@]12C[C@H]2CCl | 91 | 3.48 | 9 | 74 | 37 | 94 | 2 | 3 | 66 | 60 | 95
O=C1Nc2ccc(OC(F)(F)F)cc2[C@]12C[C@H]2CO | 90 | 1.89 | 10 | 72 | 33 | 91 | 3 | 7 | 62 | 60 | 93
Cc1ccc2c(c1)[C@]1(C[C@H]1CCl)C(=O)N2 | 93 | 2.44 | 8 | 89 | 85 | 92 | 81 | 5 | 88 | 87 | 91
Cc1ccc2c(c1)[C@]1(C[C@H]1CO)C(=O)N2 | 102 | 1.21 | 6 | 101 | 100 | 105 | 100 | 3 | 95 | 93 | 100
O=C1Nc2ccccc2[C@]12C[C@H]2CO | 99 | 2.19 | 4 | 95 | 92 | 96 | 90 | 6 | 92 | 89 | 98
O=C1Nc2ccccc2[C@]12C[C@H]2CCl | 93 | 1.95 | 7 | 87 | 83 | 91 | 88 | 2 | 87 | 86 | 92
